The record followed here is ChEMBL document CHEMBL4257441, “Protection effect of intracellular melanin from Lachnum YM156 and Haikunshenxi capsule combination on adenine-induced chronic renal failure in mice” (Medchemcomm, 2017).

For data set [1], the system named is Mus musculus. Briefly: Protective effect against adenine-induced chronic renal failure in Kunming mouse assessed as nephridial MDA levels at 100 mg/kg, ig qd administered for 4 successive weeks with haikunshenxi capsule by thiobarbituric acid method (reference value: 5.05 +/- 0.15 nmol/ml). The data set is classed as functional.
The test system of data set [2] is Mus musculus. Kind of data set: Protective effect against adenine-induced chronic renal failure in ig dosed Kunming mouse assessed as increase in nephridial SOD levels administered as qd for 4 successive weeks with haikunshenxi capsule by hydroxylamine method. Format: functional, organism-based. A digest of the protocol:
(§1)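 Male Kunming mice (20 ± 5 g) given dietary adenine to induce CRF, then dosed orally at 100 or 200 mg kg–1, with or without Haikunshenxi capsule; n = 10 per group. Kidney homogenate assayed for SOD and CAT (U mg–1 protein), GSH-Px (U L–1), GSH (mg g–1 protein) and MDA (nmol mL–1).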

The test system of data set [3] is Mus musculus. Kind of data set: Protective effect against adenine-induced chronic renal failure in ig dosed Kunming mouse assessed as increase in nephridial GSH-PX levels administered as qd for 4 successive weeks by colorimetric method. The data set is classed as functional, organism-based. An outline of the steps: as §1
Data set [4] concerns Mus musculus. Kind of data set: Protective effect against adenine-induced chronic renal failure in Kunming mouse assessed as nephridial IL-1beta levels at 100 mg/kg, ig qd administered for 4 successive weeks with haikunshenxi capsule (reference value: 18.34 +/- 0.25 pg/ml). Format: functional.
In data set [5] the test system is Mus musculus. Kind of data set: Protective effect against adenine-induced chronic renal failure in Kunming mouse assessed as nephridial IL-6 levels at 100 mg/kg, ig qd administered for 4 successive weeks (reference value: 20.85 +/- 0.11 pg/ml). Format: functional.
The subject of data set [6] is Mus musculus. Kind of data set: Protective effect against adenine-induced chronic renal failure in Kunming mouse assessed as nephridial MDA levels at 200 mg/kg, ig qd administered for 4 successive weeks with haikunshenxi capsule by thiobarbituric acid method (reference value: 5.05 +/- 0.15 nmol/ml). The data set is classed as functional.
Data set [7] can be described thus: Cytotoxicity against human HepG2 cells assessed as cell viability at 1 to 300 ug/ml after 24 hrs by MTT assay relative to control. The data set is classed as cell-based. To be noted: read-out: Activity. A digest of the protocol: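 HepG2 cells exposed to the melanin were read by MTT absorbance. Viability (% of control) is calculated as treated-well absorbance ×100 / control-well absorbance.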
In general terms: Tetrazolium dyes change colour on reduction, which living cells bring about.

Data set [8] has as its system Mus musculus. Kind of data set: Protective effect against adenine-induced chronic renal failure in Kunming mouse assessed as nephridial GSH-PX levels at 100 mg/kg, ig qd administered for 4 successive weeks by colorimetric method (reference value: 688.45 +/- 12.67 U/L). Format: functional.
The test system of data set [9] is Mus musculus. Kind of data set: Protective effect against adenine-induced chronic renal failure in Kunming mouse assessed as nephridial MDA levels at 200 mg/kg, ig qd administered for 4 successive weeks by thiobarbituric acid method (reference value: 5.05 +/- 0.15 nmol/ml). The data set is classed as functional.
For data set [10], the system named is Mus musculus. Briefly: Protective effect against adenine-induced chronic renal failure in ig dosed Kunming mouse assessed as increase in albumin levels in serum administered as qd for 4 successive weeks with haikunshenxi capsule by bromocresol green colorimetric method. Format: functional, organism-based. An outline of the steps: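 Adenine-fed CRF model in male Kunming mice (20 ± 5 g) housed at 18–20 °C on a 12 h light/dark cycle. Oral dosing at 100 or 200 mg kg–1, with or without Haikunshenxi capsule; ten mice per group. Serum creatinine, BUN, total protein and albumin measured, each group compared with the model group.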

In data set [11] the test system is Mus musculus. Kind of data set: Protective effect against adenine-induced chronic renal failure in Kunming mouse assessed as nephridial iNOS levels at 100 mg/kg, ig qd administered for 4 successive weeks (reference value: 1.98 +/- 0.12 U/mg). The data set is classed as functional.

As for `Cc1c(=O)c(=O)c2c3c[nH]c4c(C)c(=O)c(=O)c(c5c[nH]c1c52)c43`, the Activity was 3.05 nmol/mL in data set [1]; “Dose-dependent effect” in [2]; “Dose-dependent effect” in data set [3]; 14.51 pg/mL in data set [4]; 18.27 pg/mL in [5]; 2.88 nmol/mL in data set [6]. For the same compound, the Activity in [8] is 743.09 U/L; in data set [9], 3.74 nmol/mL; in data set [10], “Dose-dependent effect”; in data set [11] it was 1.79 U/mg. Also, in [7], the viability at 24 h came out at 100%.
